Source: ChEMBL document CHEMBL1140788, “Development of CXCR3 antagonists. Part 3: Tropenyl and homotropenyl-piperidine urea derivatives” (Bioorg Med Chem Lett, 2008)
Values after ≈ are worked out from the molar mass of the structure shown. Active and inactive are the calls of the source. No cut-off for these calls is given here.

Legend:
[1] = Half life in mouse; assay type: ADME, organism-based; settings: in vivo
[2] = target: T1, C-X-C chemokine receptor type 3 (Homo sapiens, UniProt P49682); experiment: Antagonist activity at human CXCR3 by [35S]GTP-gamma-S binding assay; assay type: functional
T1 sequence (P49682 whole entry): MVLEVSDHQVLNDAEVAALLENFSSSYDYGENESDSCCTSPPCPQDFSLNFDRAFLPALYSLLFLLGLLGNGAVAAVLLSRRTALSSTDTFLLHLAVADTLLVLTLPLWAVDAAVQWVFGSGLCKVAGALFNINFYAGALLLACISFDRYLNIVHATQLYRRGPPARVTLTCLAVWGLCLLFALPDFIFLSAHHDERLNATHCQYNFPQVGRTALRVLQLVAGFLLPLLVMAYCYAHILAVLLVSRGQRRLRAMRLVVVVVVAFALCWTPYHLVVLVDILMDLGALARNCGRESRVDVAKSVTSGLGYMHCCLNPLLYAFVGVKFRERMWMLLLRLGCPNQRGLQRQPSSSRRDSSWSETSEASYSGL

[3] = Distribution coefficient, log D at pH 7.4; assay type: physicochemical; settings: octanol/water
Method in brief: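 Octanol–water partition at pH 7.4.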

[4] = Oral bioavailability in BALB/c mouse at 30 mg/kg; assay type: ADME, organism-based; settings: in vivo
Method in brief: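 Balb/c mice given 30 mg/kg orally; plasma concentrations followed over time, sampled from 0 to 16 h post dose.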

[5] = Solubility at pH 6.5 buffer; assay type: physicochemical
[6] = Intrinsic clearance in human liver microsomes at 0.5 uM; assay type: ADME, Microsome
[7] = target: T2, C-X-C chemokine receptor type 3 (Mus musculus, UniProt O88410); experiment: Antagonist activity at mouse CXCR3; assay type: functional
T2 sequence (O88410 whole entry): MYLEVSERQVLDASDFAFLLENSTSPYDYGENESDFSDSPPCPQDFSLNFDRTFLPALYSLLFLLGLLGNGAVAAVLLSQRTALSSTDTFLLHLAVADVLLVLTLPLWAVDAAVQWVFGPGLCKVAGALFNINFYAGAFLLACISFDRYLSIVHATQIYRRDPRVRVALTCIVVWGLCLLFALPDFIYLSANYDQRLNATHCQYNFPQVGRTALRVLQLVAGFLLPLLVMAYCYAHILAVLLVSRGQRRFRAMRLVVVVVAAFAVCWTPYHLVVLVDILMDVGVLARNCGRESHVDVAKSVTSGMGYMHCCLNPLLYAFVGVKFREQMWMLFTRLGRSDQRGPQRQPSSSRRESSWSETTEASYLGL

Cytochrome P450 2D6 = Cytochrome P450 2D6 (Homo sapiens, UniProt P10635); experiment: Inhibition of CYP2D6; assay type: ADME
Cytochrome P450 2D6, sequence (P10635 whole entry): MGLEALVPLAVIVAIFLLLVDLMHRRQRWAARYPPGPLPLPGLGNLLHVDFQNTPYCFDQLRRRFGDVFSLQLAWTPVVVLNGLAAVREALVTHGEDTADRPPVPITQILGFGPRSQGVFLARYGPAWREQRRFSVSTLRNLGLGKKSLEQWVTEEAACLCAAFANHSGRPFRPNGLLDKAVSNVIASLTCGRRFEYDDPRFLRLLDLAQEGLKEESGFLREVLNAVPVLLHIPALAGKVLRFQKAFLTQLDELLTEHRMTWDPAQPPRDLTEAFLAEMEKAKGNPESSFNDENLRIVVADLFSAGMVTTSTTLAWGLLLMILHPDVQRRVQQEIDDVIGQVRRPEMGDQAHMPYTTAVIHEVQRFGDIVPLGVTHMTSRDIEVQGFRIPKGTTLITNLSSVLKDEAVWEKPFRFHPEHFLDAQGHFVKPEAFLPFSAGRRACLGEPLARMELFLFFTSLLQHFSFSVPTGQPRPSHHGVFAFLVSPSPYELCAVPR

Homo sapiens = organism: Homo sapiens; experiment: Protein binding to human plasma; settings: read-out: PPB
Mus musculus [8] = experiment: Ex vivo inhibition of CXCL11-induced mouse CXCR3 receptor internalization in mouse T cells at 30 mg/kg, po after 10 hrs; assay type: functional, organism-based; design: dose 30 mg/kg; settings: T-cell
Method in brief: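 Mice were dosed orally at 30 mg/kg, and plasma was taken at each timepoint after dosing. Activated murine T cells were incubated with that plasma, then stimulated with 3 nM CXCL11 (A75) for 60 min at 37 °C. Agonist was removed and surface CXCR3 was measured by flow cytometry.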

[9] = target: 5-hydroxytryptamine receptor 5A (Homo sapiens, UniProt P47898); experiment: Inhibition of 5HT5A receptor
5-hydroxytryptamine receptor 5A, sequence (P47898 whole entry): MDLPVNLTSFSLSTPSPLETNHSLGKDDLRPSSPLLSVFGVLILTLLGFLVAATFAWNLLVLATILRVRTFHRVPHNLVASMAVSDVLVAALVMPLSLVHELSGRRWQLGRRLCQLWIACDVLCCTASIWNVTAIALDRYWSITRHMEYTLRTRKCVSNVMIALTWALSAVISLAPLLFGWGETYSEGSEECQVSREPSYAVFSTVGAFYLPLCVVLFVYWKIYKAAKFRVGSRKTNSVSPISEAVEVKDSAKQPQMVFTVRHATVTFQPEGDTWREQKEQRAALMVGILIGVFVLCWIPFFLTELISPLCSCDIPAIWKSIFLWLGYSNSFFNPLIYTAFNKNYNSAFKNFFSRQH

[10] = target: T3, Muscarinic acetylcholine receptor M2 (Homo sapiens, UniProt P08172); experiment: Inhibition of muscarinic M2 receptor
T3 sequence (P08172 whole entry): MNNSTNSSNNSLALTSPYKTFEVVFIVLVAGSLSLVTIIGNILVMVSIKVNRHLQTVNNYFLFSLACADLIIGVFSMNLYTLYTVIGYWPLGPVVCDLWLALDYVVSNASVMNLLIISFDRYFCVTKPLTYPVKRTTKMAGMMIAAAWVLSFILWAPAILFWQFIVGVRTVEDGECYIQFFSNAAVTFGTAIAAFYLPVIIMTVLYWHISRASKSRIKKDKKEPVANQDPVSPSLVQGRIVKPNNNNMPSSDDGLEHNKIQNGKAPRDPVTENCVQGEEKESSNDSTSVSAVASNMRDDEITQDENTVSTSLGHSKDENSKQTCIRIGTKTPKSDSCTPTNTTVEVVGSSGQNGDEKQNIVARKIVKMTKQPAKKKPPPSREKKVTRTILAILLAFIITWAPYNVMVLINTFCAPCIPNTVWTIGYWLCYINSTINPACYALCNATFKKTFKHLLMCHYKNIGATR

[11] = target: T4, 5-hydroxytryptamine receptor 1A (Homo sapiens, UniProt P08908); experiment: Inhibition of 5HT1A receptor
T4 sequence (P08908 whole entry): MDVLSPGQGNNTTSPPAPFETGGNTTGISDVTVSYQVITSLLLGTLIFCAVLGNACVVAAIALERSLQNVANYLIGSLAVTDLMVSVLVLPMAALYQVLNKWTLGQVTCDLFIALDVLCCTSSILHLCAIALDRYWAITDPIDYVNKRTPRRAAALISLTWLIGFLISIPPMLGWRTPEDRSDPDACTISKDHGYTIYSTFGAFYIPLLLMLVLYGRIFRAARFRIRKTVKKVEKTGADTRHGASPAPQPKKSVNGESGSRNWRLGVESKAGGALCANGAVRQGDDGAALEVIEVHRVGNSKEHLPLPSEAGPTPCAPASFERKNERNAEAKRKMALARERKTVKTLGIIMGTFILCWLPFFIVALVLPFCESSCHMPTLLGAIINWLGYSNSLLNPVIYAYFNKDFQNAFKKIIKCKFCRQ

[12] = target: T5, Muscarinic acetylcholine receptor M1 (Homo sapiens, UniProt P11229); experiment: Inhibition of muscarinic M1 receptor
T5 sequence (P11229 whole entry): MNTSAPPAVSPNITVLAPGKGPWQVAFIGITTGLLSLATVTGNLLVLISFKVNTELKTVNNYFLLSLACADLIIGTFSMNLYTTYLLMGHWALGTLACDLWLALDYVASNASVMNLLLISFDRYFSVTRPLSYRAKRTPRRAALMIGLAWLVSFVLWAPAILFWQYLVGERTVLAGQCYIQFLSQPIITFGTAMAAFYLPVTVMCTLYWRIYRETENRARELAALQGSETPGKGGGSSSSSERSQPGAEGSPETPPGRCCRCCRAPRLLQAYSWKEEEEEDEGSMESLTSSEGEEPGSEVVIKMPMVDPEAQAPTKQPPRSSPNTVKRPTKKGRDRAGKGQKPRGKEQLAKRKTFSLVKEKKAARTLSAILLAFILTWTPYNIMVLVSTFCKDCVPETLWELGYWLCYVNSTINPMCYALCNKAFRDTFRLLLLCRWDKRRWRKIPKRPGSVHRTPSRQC

[13] = Inhibition of sodium channel
[14] = target: Muscarinic acetylcholine receptor M3 (Homo sapiens, UniProt P20309); experiment: Inhibition of muscarinic M3 receptor
Muscarinic acetylcholine receptor M3, sequence (P20309 whole entry): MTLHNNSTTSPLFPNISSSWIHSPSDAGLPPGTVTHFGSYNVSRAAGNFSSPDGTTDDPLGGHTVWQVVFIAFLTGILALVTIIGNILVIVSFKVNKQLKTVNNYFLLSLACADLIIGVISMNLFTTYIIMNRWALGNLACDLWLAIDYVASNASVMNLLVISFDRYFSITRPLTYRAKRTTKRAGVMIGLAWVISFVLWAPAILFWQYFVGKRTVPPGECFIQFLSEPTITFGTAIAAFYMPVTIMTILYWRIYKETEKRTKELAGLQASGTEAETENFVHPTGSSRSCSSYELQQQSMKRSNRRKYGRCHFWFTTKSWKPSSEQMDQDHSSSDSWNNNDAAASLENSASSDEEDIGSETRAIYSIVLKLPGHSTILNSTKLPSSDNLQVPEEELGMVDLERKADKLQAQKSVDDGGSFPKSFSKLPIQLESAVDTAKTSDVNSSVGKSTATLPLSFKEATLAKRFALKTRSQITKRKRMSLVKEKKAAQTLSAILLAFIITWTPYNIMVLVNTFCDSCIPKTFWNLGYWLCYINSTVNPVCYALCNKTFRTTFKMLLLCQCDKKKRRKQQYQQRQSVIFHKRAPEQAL

Mus musculus [15] = organism: Mus musculus; experiment: In vitro inhibition of CXCL11-induced mouse CXCR3 receptor internalization in mouse T cells in presence of 90% naive mouse plasma; settings: T-cell, read-out: pA2 (converted)
Mus musculus [16] = experiment: Ex vivo inhibition of CXCL11-induced mouse CXCR3 receptor internalization in mouse T cells at 30 mg/kg, po after 4 hrs; assay type: functional, organism-based; design: dose 30 mg/kg; settings: T-cell
Method in brief: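 Mice dosed orally at 30 mg/kg; plasma collected at timepoints post dose and incubated with activated murine T cells, then 3 nM CXCL11 (A75) for 60 min at 37 °C; agonist removed, surface CXCR3 measured by flow cytometry.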

Row | SMILES | Ki [2] [nM] | logD [3] | solubility [5] [µg/mL] | microsomal CLint at 0.5 µM [6] [µL/min/mg] | Ki [7] [nM] | also measured
1 | CC(=O)c1cccc(NC(=O)NC2CCN(CC3=CC4CCCC(C3)N4C(C)=O)CC2)c1 (stereo not given) | 280 | 2.8 | – | 10 | – | –
2 | CC(=O)N1C2C=C(CN3C4CCC3CC(NC(=O)Nc3cc(F)cc(C(F)(F)F)c3)C4)CC1CCC2 (stereo not given) | 7 | 3.1 | 40 (≈ 78.7 µM) | 7 | 6 | Activity (Mus musculus [8]): Active; Ki [9]: 3000 nM; Ki [10]: 280 nM; Ki [11]: 280 nM; Ki [12]: 230 nM; Ki (Cytochrome P450 2D6): 15000 nM; Ki [13]: 570 nM; Ki [14]: 1200 nM; Kb (Mus musculus [15]): 95.5 nM; bioavailability [4]: 70%
3 | CC(C)C(=O)N1C2C=C(CN3CCC(NC(=O)Nc4cc(F)cc(C(F)(F)F)c4)CC3)CC1CC2 (stereo not given) | 28 | 3.9 | – | 58 | 180 | –
4 | CC(C)(C)C(=O)N1CCC(CN2CCC(NC(=O)Nc3cc(C(F)(F)F)cc(C(F)(F)F)c3)CC2)CC1 | 60 | 4.2 | 45 (≈ 83.9 µM) | 80 | – | fraction unbound (Homo sapiens): 0.01
5 | CC(=O)N1C2C=C(CN3CCC(NC(=O)Nc4cc(F)cc(C(F)(F)F)c4)CC3)CC1CCC2 (stereo not given) | 9 | 3.4 | – | 9 | 38 | Activity (Mus musculus [16]): Active; Kb (Mus musculus [15]): 186 nM
6 | O=C(Nc1ccc2ccccc2c1)NC1CCN(C/C2=C/CCCCCC2)CC1 | – | – | 0.1 (≈ 0.255 µM) | 72 | – | fraction unbound (Homo sapiens): < 0.001; bioavailability [4]: 1%
7 | CCOC(=O)N1C2C=C(CN3CCC(NC(=O)Nc4cc(F)cc(C(F)(F)F)c4)CC3)CC1CC2 (stereo not given) | 190 | 4.6 | – | 48 | 950 | –
8 | CC(C)(C)C(=O)N1C2C=C(CN3CCC(NC(=O)Nc4cc(F)cc(C(F)(F)F)c4)CC3)CC1CCC2 (stereo not given) | 10 | 4.5 | – | 74 | 57 | –

Continued by falling Ki [2], values first:

Row | Ki [2] [nM] | logD [3] | solubility [5] [µg/mL] | microsomal CLint at 0.5 µM [6] [µL/min/mg] | Ki [7] [nM] | SMILES | also measured
9 | 1100 | 2.8 | 1360 (≈ 2710 µM) | 3.5 | – | O=C(Nc1cc(C(F)(F)F)cc(C(F)(F)F)c1)NC1CCN(CCC2CCS(=O)(=O)C2)CC1 (stereo not given) | half-life [1]: 5.5 h; bioavailability [4]: 52%
10 | 180 | 3.1 | 850 (≈ 1720 µM) | 4.5 | – | CC(=O)N1CCC(CN2CCC(NC(=O)Nc3cc(C(F)(F)F)cc(C(F)(F)F)c3)CC2)CC1 | –
11 | 120 | 2.8 | – | – | 650 | CC(=O)N1C2CCC1CC(CN1CCC(NC(=O)Nc3cc(F)cc(C(F)(F)F)c3)CC1)C2 (mixture of isomers) | –
12 | 27 | 3 | – | 11 | 120 | CC(=O)N1C2C=C(CN3CCC(NC(=O)Nc4cc(F)cc(C(F)(F)F)c4)CC3)CC1CC2 (stereo not given) | –
13 | 26 | 5.1 | < 1 | 82 | 400 | CC1(C)[C@H]2CC=C(CN3CCC(NC(=O)Nc4cc(C(F)(F)F)cc(C(F)(F)F)c4)CC3)[C@@H]1C2 | Ki (Cytochrome P450 2D6): 5000 nM; fraction unbound (Homo sapiens): 0.001
14 | 20 | 3.4 | – | 9 | 80 | O=C(Nc1cc(F)cc(C(F)(F)F)c1)NC1CCN(CC2=CC3CCC(C2)N3C(=O)C2CC2)CC1 (stereo not given) | –
15 | 18 | 4.2 | – | 60 | 100 | CC(C)(C)C(=O)N1C2C=C(CN3CCC(NC(=O)Nc4cc(F)cc(C(F)(F)F)c4)CC3)CC1CC2 (stereo not given) | –
16 | 11 | 2.5 | – | 22 | 33 | CC(=O)N1C2C=C(CN3CCC(NC(=O)Nc4cccc(OC(C)C)c4)CC3)CC1CCC2 (stereo not given) | –
17 | 3 | 2.7 | – | 50 | 6 | CC(=O)N1C2C=C(CN3CCC(NC(=O)Nc4cc(F)cc(OC(C)C)c4)CC3)CC1CCC2 (stereo not given) | –
